In the library only some 2.2% were active in any assay of this set; here they are far more common.
Mcl1 Noxa PPI: Mcl-1/Noxa interaction inhibition; TR-FRET Mcl-1/Noxa peptide binding, 2 h; inhibition, % at 21.7 µM; 1.5% of 220,000 active;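 active = compounds that cut the protein-peptide binding signal by more than 50% relative to plate controls in a single-dose test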;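 also: His-tagged Mcl-1 with rhodamine Noxa BH3 peptide and terbium anti-His antibody; 0% = Mcl-1 plus Noxa peptide wells and 100% = peptide-only wells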
RBBP9 inhibitor: human RBBP9 hydrolase inhibition; inhibition, % at 7.94 µM; AID 1515; 0.2% of 220,000 active; recombinant RBBP9, FP-Rh probe fluorescence polarization;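 active = inhibition above the campaign mean of all tested compounds plus 3 SD, cut at about 14% in these data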;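 also: plate controls were DMSO wells with RBBP9 for no effect and wells lacking RBBP9 protein for full effect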
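Test system – recombinant human RBBP9 · Input – RBBP9 2.5 µM in dispensing solution, pre-mixing · Medium – Tris buffer pH 8.0, NaCl, Pluronic · Schedule – preincubation 30 min plus labeling 45 min at 25 °C · Measured by – fluorescence polarization · Measure – % inhibition · Controls – DMSO and no-protein wells · Replicates – one well per compound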
Bim-Mcl-1: human Bim-Mcl-1 interaction inhibition; AID 1009; 0.1% of 190,000 active; Bead-based flow cytometry, Bim peptide-Mcl-1 binding; Q07820; inhibition, % at 10 µM; in the data active = inhibition above about 40%;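 also: 0% = no compound tracer wells and 100% = peptide blocker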
MCL1 BIM primary: disrupts human MCL1 binding to BIM-BH3 peptide. 0.68% of 320,000 active. GST-MCL1 / FITC-Bim-BH3 fluorescence polarization. AID 2057. Q07820. inhibition, % at 10.9 µM;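 active = inhibition above the mean inhibition of all tested compounds plus 3 SD, set per campaign, cut at about 40% in these data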;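 also: 0% = DMSO wells and 100% = unlabeled Bim-BH3 peptide control; higher means more loss of mP so more displacement of Bim peptide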
Mcl1-Bid inh: Mcl-1/Bid interaction inhibition | inhibition, % at 21.7 µM | 0.97% of 220,000 active | TR-FRET Mcl-1/Bid-Dy647 peptide binding, 1536-well;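 active = compounds that cut the binding signal by more than half at the single screening dose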;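 also: His-tagged Mcl-1 with europium anti-His antibody binding Bid BH3 peptide; 0% = Mcl-1 plus peptide wells and 100% = peptide-only wells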
EBV gp42 inh: blocks Epstein-Barr virus glycoprotein 42 binding; 0.42% of 220,000 active; Fluorescence polarization binding assay, mP read-out; Q1HVG2; AID 1085; inhibition, % (tested at 21.74 µM); in the data active = inhibition above about 50%
Target sequence (Q1HVG2 whole entry, looked up): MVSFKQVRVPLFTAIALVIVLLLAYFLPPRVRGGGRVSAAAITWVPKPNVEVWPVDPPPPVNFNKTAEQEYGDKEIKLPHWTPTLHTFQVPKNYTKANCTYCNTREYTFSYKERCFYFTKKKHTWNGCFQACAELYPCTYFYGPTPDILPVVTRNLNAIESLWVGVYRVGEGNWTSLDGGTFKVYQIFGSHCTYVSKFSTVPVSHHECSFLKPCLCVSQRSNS
BCLXL inh confirm: Bcl-xL (human) inhibition, MCL1 counter-screen confirmation | 54% of 1,700 active | shares compounds with MCL1 BIM primary | GST-Bcl-xL / FITC-Bim BH3 peptide FP binding | inhibition, % at 10.9 µM;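 active = inhibition above a cutoff equal to the mean inhibition of all tested compounds plus 3 SD, cut at about 30% in these data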;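 also: 0% = DMSO wells and 100% = unlabeled Bim BH3 control peptide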
Target sequence (Q07817 whole entry, looked up): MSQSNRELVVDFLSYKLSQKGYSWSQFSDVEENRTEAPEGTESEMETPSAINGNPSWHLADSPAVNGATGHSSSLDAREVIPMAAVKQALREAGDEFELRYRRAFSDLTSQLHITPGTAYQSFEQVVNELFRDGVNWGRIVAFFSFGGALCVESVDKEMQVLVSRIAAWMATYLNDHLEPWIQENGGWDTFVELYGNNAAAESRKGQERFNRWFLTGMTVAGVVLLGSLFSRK
MCL1 BIM confirm: confirmation of human MCL1 and BIM-BH3 interaction inhibitors | shares compounds with MCL1 BIM primary | GST-MCL1 / FITC-Bim-BH3 fluorescence polarization | 61% of 1,700 active | inhibition, % at 10.9 µM;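 active = inhibition above the average of all tested compounds plus 3 SD, cut at about 40% in these data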;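 also: 0% = DMSO wells and 100% = unlabeled Bim-BH3 control peptide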
Numbers without * were called inactive; · = no result given; + = active, no number.

SMILES	Mcl1 Noxa PPI	RBBP9 inhibitor	Bim-Mcl-1	MCL1 BIM primary	Mcl1-Bid inh	EBV gp42 inh	BCLXL inh confirm	MCL1 BIM confirm
CC(=O)Nc1ccc(NC(=O)c2cccc(-c3cc4ccccc4oc3=O)c2)cc1	10	-4	0	8	11	1	·	·
S=C(Nc1ccc(N2CCOCC2)cc1)Nc1ccc2nc(-c3ccco3)c(-c3ccco3)nc2c1	81*	12	-5	+	-10	111*	118*	150*
CC(=O)N1CCc2c(sc(NC(=O)C3CCCN3S(=O)(=O)c3cccs3)c2C(N)=O)C1 (configuration not stated)	·	·	·	64*	·	·	67*	76*
CCOCCCn1c(SC(C)C(=O)NCC2CCCO2)nc2sc(C)c(C)c2c1=O (configuration not stated)	·	·	·	6	·	·	·	·
COC(=O)CN(c1ccccc1)S(=O)(=O)c1ccc(F)cc1	7	-8	-2	+	-1	-4	8	10
Oc1ccc(Nc2ncnc3c2oc2ccccc23)cc1	·	·	·	6	·	·	·	·
CCc1ccc(CNC(=O)CCC(=O)N2Cc3cccc(OC)c3Oc3ncccc32)cc1	·	·	·	0	·	·	·	·
O=c1c2ccccc2ncn1CCCCOc1ccc(Br)cc1	9	2	2	0	-35	-10	·	·
O=C1NC(=S)SC1=C1CCCC1	31	-16	-3	44*	-5	-16	26	60*
C/C(N)=C(/C#N)C(=O)CSc1nnc(Nc2ccccc2C)s1	3	-6	0	4	-7	-7	·	·
CCCN1CCCc2cc(CN(CCCN3CCOCC3)C(=O)Nc3ccc(OCC)cc3)ccc21	8	-1	-5	10	-32	-8	·	·
COC(=O)c1ccccc1NC(=O)c1noc2c1CCC2	70*	·	-4	41*	-53	32	15	49*
O=C(O)c1c2c(nc3ccccc13)/C(=C/c1ccc(O)cc1)CC2	55*	-12	2	54*	-19	1	34*	54*
CCN1CCc2nc3sc(C(=O)Nc4cccnc4Cl)c(N)c3cc2C1	·	·	·	54*	·	·	10	-3
Cc1nc2nc(SCC(=O)c3ccc([N+](=O)[O-])cc3)[nH]c2cc1Br	45	7	-7	-5	2	-1	·	·
Cn1c2ccccc2c2cc(/C=N/NC(=O)c3cc(O)ccc3O)ccc21	·	·	·	57*	·	·	62*	93*
Oc1oc(-c2ccccc2)nc1C=Nc1ccccc1	23	-9	0	10	-18	-9	·	·
O=c1[nH]c2c(s1)C=Nc1ccccc1N2	25	-10	0	+	-10	119*	118*	152*
CCOC(=O)N/N=C\c1ccc([N+](=O)[O-])o1	1	-2	0	64*	-37	-2	1	2
Cn1c(=O)c2[nH]c(-c3ccccc3Cl)c(O)c2n(C)c1=O	17	-3	-6	134*	-8	65*	49*	77*
CCOc1ccc(N2C(=O)C3C(c4ccccc4)=NN(c4ccccc4)C3C2=O)cc1 (configuration not stated)	-32	-4	-3	1	-28	-2	·	·
CC1CCCN(c2nc3ccccc3nc2C(C#N)S(=O)(=O)c2ccccc2)C1 (configuration not stated)	-9	4	-5	69*	-11	147*	-5	-21
COc1cccc(N2[C@@H](CC(C)=O)c3cc(C(F)(F)F)ccc3S2(=O)=O)c1	·	·	·	-2	·	·	·	·
COc1ccc(N2CC(C(=O)N[C@@H](C)C(=O)NCc3ccccc3OC)CC2=O)cc1 (some centres not stated)	·	·	·	2	·	·	·	·
CCN1C(=O)/C(=C2/Sc3ccc(OC)cc3N2C)SC1=Nc1ccc(OC)cc1	9	-7	-4	8	-37	-10	·	·

High-throughput results (PubChem)
